Activity calls are given as the source filed them. The calls are words filed in the database; no cut-off is given here.
Assays:
[1] = molecular target: T1, Potassium voltage-gated channel subfamily KQT member 4 (Homo sapiens, UniProt P56696); experiment: Activation of human Kv7.4 expressed in CHO cells assessed as delta V at 10 uM by whole cell patch clamp electrophysiology assay; type: cell-based
T1 sequence (P56696 whole entry): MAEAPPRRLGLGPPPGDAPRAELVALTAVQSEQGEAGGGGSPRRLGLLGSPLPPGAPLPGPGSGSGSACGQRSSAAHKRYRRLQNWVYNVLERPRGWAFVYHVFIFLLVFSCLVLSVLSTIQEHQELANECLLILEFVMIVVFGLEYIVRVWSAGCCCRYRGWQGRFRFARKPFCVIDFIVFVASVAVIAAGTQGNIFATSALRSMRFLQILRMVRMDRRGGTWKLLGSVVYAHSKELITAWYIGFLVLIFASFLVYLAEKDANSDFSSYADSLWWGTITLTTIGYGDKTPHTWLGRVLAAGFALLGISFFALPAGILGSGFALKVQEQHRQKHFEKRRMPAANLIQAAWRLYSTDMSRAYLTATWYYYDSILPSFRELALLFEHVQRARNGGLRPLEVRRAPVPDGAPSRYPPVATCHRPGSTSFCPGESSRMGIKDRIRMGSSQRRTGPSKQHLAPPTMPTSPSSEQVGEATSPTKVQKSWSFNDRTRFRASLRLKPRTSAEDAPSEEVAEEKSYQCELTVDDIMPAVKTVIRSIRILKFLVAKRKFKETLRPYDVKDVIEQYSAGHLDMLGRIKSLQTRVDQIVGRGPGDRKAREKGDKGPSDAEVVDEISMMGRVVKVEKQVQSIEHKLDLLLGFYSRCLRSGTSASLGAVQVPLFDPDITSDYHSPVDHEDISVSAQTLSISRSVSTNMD

[2] = tested on: Potassium voltage-gated channel subfamily KQT member 2 (Homo sapiens), O43526 [F168L]; experiment: Activation of ICA-insensitive human Kv7.2 F168L mutant expressed in CHO cells assessed as increase in channel current amplitude at 10 uM measured at holding potential of -40 mV by whole cell patch clamp electrophysiology assay; type: cell-based
Sequence of Potassium voltage-gated channel subfamily KQT member 2 (Homo sapiens), O43526 [F168L] (O43526 whole entry F168L, the tested form may be a part): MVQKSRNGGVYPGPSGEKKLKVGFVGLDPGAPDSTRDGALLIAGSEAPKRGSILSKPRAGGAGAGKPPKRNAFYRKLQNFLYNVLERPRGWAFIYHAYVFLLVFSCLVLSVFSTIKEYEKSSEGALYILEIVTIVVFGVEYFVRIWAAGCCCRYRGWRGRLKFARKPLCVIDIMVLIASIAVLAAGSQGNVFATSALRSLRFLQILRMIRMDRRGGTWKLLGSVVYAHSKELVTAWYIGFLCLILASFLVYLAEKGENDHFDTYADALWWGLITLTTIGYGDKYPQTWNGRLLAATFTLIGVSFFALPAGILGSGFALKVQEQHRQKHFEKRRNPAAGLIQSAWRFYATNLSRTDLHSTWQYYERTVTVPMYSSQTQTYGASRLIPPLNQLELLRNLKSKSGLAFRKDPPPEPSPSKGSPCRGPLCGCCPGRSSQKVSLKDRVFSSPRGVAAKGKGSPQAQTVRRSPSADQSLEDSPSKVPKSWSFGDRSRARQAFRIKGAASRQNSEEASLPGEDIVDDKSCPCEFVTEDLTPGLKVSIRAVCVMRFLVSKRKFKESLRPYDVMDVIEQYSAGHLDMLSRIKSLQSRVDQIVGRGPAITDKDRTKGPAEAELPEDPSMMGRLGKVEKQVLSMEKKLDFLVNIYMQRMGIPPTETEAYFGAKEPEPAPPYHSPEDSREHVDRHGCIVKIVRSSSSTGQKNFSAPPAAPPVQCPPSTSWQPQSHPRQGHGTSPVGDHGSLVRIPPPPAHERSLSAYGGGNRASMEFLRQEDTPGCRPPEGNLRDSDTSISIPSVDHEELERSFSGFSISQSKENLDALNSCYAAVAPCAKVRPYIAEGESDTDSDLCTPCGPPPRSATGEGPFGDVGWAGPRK
Outline: (§1)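 CHO cells transiently co-transfected (Lipofectamine 2000, 4 μg total cDNA, EGFP marker) with human channel cDNA in pcDNA3.1, recorded 24 h later. Whole-cell patch clamp at 20–22°C, 3–5 MΩ pipettes, perfused extracellular solution pH 7.4. Held at −80 mV; 3-s ramps −80 to +20 mV ± 10 μM drug. Current at −40 mV with vs without drug expressed as ratio; ≥3 cells from ≥2 transfections, mean ± SEM.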

[3] = Photostability of compound in pH 7.4 buffer assessed as compound degradation at 100 ug/ml incubated for 6 hrs under natural solar light-irradiation by HPLC analysis relative to control
Outline: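 DMSO solutions diluted in pH 7.4 buffer, held in 1 cm quartz cells and exposed to natural daylight. Light-shielded controls kept at 37°C in foil. Aliquots drawn at set intervals and parent compound loss measured by UHPLC: C18 column, 0.1% TFA water/acetonitrile gradient, 45°C, detection at 254 nm.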

[4] = tested on: Potassium voltage-gated channel subfamily KQT member 2 (Homo sapiens), O43526 [W236L]; experiment: Activation of human Kv7.2 W236L mutant expressed in CHO cells assessed as channel current amplitude at 10 uM measured at holding potential of -40 mV by whole cell patch clamp electrophysiology assay; type: cell-based; outline: as §1
Sequence of Potassium voltage-gated channel subfamily KQT member 2 (Homo sapiens), O43526 [W236L] (O43526 whole entry W236L): as the sequence (O43526 whole entry F168L, the tested form may be a part) above, with L168F, W236L counted along it

[5] = molecular target: CYP450 (phase 1 metabolism) (Homo sapiens, UniProt P04798+P05177+P05181+P08684+P10632+P10635+P11509+P11712+P13584+P20813+P20815+P20853+P24462+P24903+P33260+P33261+P51589+P78329+P98187+Q02928+Q08477+Q16678+Q16696+Q5TCH4+Q6VVX0+Q7Z449+Q8TAV3+Q96SQ9+Q9HB55); experiment: Drug metabolism in human liver S9 fractions assessed as CYP450-mediated phase 1 metabolism at 1 mM preincubated for 5 mins followed by NADPH addition and measured after 60 mins by RP-UHPLC-DAD analysis relative to control; type: ADME, subcellular; details: read-out: Drug metabolism
Outline: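 Drug (1 mM stock, 2 μL) incubated with pooled human liver S9 fraction in 100 mM phosphate buffer pH 7.4. After 5 min preincubation, NADPH added and mixture kept 60 min at 37°C. Stopped with ice-cold methanol, centrifuged, supernatant analysed by RP-UHPLC-DAD. % turnover = 100 − (60 min/0 min concentration × 100). Controls: no-NADPH, and testosterone, 7-hydroxycoumarin, p-aminobenzoic acid.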

[6] = molecular target: T2, Potassium voltage-gated channel subfamily KQT member 3 (Homo sapiens) (UniProt O43525); experiment: Activation of human Kv7.3 expressed in CHO cells assessed as delta V at 30 uM by whole cell patch clamp electrophysiology assay; type: cell-based
T2 sequence (whole entry): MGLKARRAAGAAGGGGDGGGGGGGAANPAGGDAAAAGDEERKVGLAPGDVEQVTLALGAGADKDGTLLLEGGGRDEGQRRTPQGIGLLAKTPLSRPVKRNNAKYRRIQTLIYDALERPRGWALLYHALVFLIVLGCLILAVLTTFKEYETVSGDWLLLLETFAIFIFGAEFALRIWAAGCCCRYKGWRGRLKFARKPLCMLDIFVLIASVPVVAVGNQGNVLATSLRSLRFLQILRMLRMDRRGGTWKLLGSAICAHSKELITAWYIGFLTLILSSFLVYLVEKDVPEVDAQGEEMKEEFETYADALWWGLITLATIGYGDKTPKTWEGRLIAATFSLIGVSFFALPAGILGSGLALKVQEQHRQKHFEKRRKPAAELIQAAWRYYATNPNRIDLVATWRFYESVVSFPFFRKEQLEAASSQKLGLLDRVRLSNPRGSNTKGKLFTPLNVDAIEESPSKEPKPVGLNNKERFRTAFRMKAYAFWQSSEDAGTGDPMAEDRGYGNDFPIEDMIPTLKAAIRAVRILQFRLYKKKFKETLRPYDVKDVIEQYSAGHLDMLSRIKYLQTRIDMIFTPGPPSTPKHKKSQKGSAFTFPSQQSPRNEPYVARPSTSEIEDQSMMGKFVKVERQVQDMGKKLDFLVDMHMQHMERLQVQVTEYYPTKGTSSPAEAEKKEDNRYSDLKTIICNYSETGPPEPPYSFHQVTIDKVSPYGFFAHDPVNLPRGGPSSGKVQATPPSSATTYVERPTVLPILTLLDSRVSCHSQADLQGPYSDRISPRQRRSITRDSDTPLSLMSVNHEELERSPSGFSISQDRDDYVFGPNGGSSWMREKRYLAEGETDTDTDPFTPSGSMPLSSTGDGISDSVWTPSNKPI

[7] = molecular target: Voltage-gated potassium channel, KQT; KCNQ2(Kv7.2)/KCNQ3(Kv7.3) (Homo sapiens) (UniProt O43526+O43525); experiment: Activation of human Kv7.2/Kv7.3 expressed in CHO cells assessed as delta V at 10 uM by whole cell patch clamp electrophysiology assay; type: cell-based
[8] = molecular target: Potassium voltage-gated channel subfamily KQT member 2 (Homo sapiens, UniProt O43526); experiment: Activation of human Kv7.2 expressed in CHO cells assessed as increase in current amplitude at 10 uM measured at holding potential of -40 mV by whole cell patch clamp electrophysiology assay relative to control; type: cell-based; outline: as §1
Sequence of Potassium voltage-gated channel subfamily KQT member 2 (O43526 whole entry): as the sequence (O43526 whole entry F168L, the tested form may be a part) above, with L168F counted along it

| Compound | Activity [1] [mV] | Activity [2] | Drug degradation [3] [%] | Activity [4] | metabolised at 1 h, 1000 µM [5] [%] | Activity [6] [mV] | Activity [7] [mV] | Activity [8] | Ratio [8] |
| --- | --- | --- | --- | --- | --- | --- | --- | --- | --- |
| CC(C)(C)CC(=O)Nc1ccc2c(ccn2Cc2ccc(C(F)(F)F)cc2)c1 | -24.43 | Active | 8.45 | inactive | 17.3 | -21.4 | -20 | Active |  |
| CCCCCCC(=O)Nc1ccc2c(ccn2Cc2ccc(C(F)(F)F)cc2)c1 | -32.85 | Active | 9.15 | inactive | 48.7 | -26.2 | -25.4 | Active |  |
| CCOC(=O)Nc1ccc(NCc2ccc(F)cc2)cc1N [EZOGABINE] | -15.19 | Active | 43.5 to 47.3 | inactive | 3.11 | -39.9 | -26.8 |  | 6 |

Source: ChEMBL document CHEMBL4402547, “Synthesis and Pharmacological Characterization of Conformationally Restricted Retigabine Analogues as Novel Neuronal Kv7 Channel Activators” (J Med Chem, 2020)
